Several values for one entry are separate records, joined by “and”; a condition that tells them apart may be missing. Identical values can stand only once.
Key:
carboxylate esterase [1] = assay: Half life period in the absence or presence of pig liver carboxylate esterase at 25 degrees C in aqueous solution of C + esterase (5-fold unit equiv); type: ADME
How it was run: (§1)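 Drug at 20 μM in 0.05 M phosphate buffer, pH 7.4, pre-equilibrated, then given porcine liver carboxylate esterase (200 units/mg) at 2, 5, 10 or 20 units per μmol substrate. At 0.25–60 min samples were vortexed and centrifuged, and the supernatant measured for parent drug by C-18 HPLC. Half-life came from pseudo-first-order least-squares regression.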

carboxylate esterase [2] = assay: Half life period in the absence or presence of pig liver carboxylate esterase at 25 degrees C in aqueous solution of C + esterase (10-fold unit equiv); type: ADME; how it was run: as §1
[3] = Half life period in the absence or presence of pig liver carboxylate esterase at 25 degrees C in aqueous solution of 0.05 M phosphate buffer at pH 7.4; conditions: 0.05 M phosphate buffer (aqueous solution)
CHO [4] = assay: The compound was tested in vitro for growth inhibition of Chinese Hamster Ovary(CHO) cells; type: functional, cell-based; conditions: Cricetulus griseus
How it was run: (§2)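 Exponentially growing CHO cells, or the P-glycoprotein-overexpressing doxorubicin-resistant CHO/DOX subline, were seeded at 1.5 × 10⁴ cells/mL in McCoy's 5A with 10% FCS. They were exposed to at least 7 concentrations (2 × 10⁻¹² to 2 × 10⁻⁵ M) for 6 days at 37 °C. Cells were then formaldehyde-fixed, crystal-violet-stained and counted microscopically. IC50 (50% growth inhibition versus untreated controls) was taken from dose–response curves, mean of duplicates.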

CHO [5] = assay: The compound was tested in vitro for growth inhibition of subline (CHO/DOX) with acquired resistance to doxorubicin; type: functional, cell-based; conditions: Cricetulus griseus; how it was run: as §2
carboxylate esterase [6] = assay: Half life period in the absence or presence of pig liver carboxylate esterase at 25 degrees C in aqueous solution of C + esterase (20-fold unit equiv); type: ADME; how it was run: as §1
[7] = Half life period in the absence or presence of pig liver carboxylate esterase at 25 degrees C in aqueous solution of 0.05 M acetate buffer at pH 4.0; type: ADME; conditions: in vivo
How it was run: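 Drug at 20 μM in 0.05 M acetate buffer, pH 4.0, no enzyme. Aliquots were taken at set times (about 2–250 h) and the parent drug measured by reverse-phase C-18 HPLC (CH3CN–0.05 N acetate pH 4.0, 2:3). Half-life came from linear least-squares regression of pseudo-first-order loss.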

carboxylate esterase [8] = assay: Half life period in the absence or presence of pig liver carboxylate esterase at 25 degrees C in aqueous solution of C + esterase (2-fold unit equiv); type: ADME; how it was run: as §1

| half-life (carboxylate esterase [1]) [min] | half-life (carboxylate esterase [2]) [min] | half-life [3] [min] | half-life (carboxylate esterase [6]) [min] | T1/2 [7] | half-life (carboxylate esterase [8]) [min] | SMILES | IC50 (CHO [4]) [nM] | IC50 (CHO [5]) [nM] |
| --- | --- | --- | --- | --- | --- | --- | --- | --- |
| 4 | 1 | 1440 | 0.333 | > 240 h and 97 h | 27 | COc1cccc2c1C(=O)c1c(O)c3c(c(O)c1C2=O)CC(O)(C(=O)CO)CC3OC1CC(NCCCCC(OC(C)=O)OC(C)=O)C(O)C(C)O1.Cl (centres undefined) | 0.4 | 0.7 |
|  |  |  |  |  |  | CCCCCNC1CC(OC2CC(O)(C(=O)CO)Cc3c(O)c4c(c(O)c32)C(=O)c2c(OC)cccc2C4=O)OC(C)C1O (centres undefined) | 57 | 420 |
|  |  |  |  |  |  | COc1cccc2c1C(=O)c1c(O)c3c(c(O)c1C2=O)CC(O)(C(=O)CO)CC3OC1CC(NCCCCCOC(C)=O)C(O)C(C)O1 (centres undefined) | 83 | 350 |
|  |  |  |  |  |  | COc1cccc2c1C(=O)c1c(O)c3c(c(O)c1C2=O)C[C@@](O)(C(=O)CO)C[C@@H]3O[C@H]1C[C@H](N)[C@H](O)[C@H](C)O1 [DOXORUBICIN] | 60 | 6000 |
